For 42 compounds, inhibition results are on record in ChEMBL document CHEMBL4402603, “Structure-Activity Relationship of SPOP Inhibitors against Kidney Cancer” (J Med Chem, 2020).

One experiment concerns A498. The experiment in a line: Antiproliferative activity against human A498 cells assessed as reduction in cell viability at 30 uM incubated for 72 hrs by MTT assay relative to control. The experiment is classed as functional. As to conditions: A498, 72 h. Put shortly: (§1)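 MTT read-out. Cells seeded at 1,000-2,200/well, grown 12 hr at 37 °C, then compound added for 72 hr. MTT for 4 hr, formazan dissolved in DMSO, absorbance at 490 nm. Untreated-cell OD taken as 100% proliferation; inhibition reported at 30 μM.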

In the next experiment the test system is OS-RC-2. The experiment in a line: Antiproliferative activity against human OS-RC2 cells assessed as reduction in cell viability at 30 uM incubated for 72 hrs by MTT assay relative to control. The format is functional. Conditions: OS-RC-2, 72 h. Put shortly:
as §1

Structures are written as SMILES.

Consider `CCOC(=O)c1cc2c(=O)n3cccc(C)c3nc2n(CCc2ccccc2)c1=N`, for which the values for the inhibition at 30 µM with A498 and in the experiment on OS-RC-2 were 24% and 20%, respectively.

Take `Cc1cccn2c(=O)c3cc(C(=O)NCCCN4CCOCC4)c(=N)n(CCc4ccccc4F)c3nc12`: the inhibition at 30 µM worked out at 61% in the experiment with A498 and 74% in the experiment on OS-RC-2.

For the compound `Cc1ccc(CCn2c(=N)c(C(=O)O)cc3c(=O)n4cccc(C)c4nc32)cc1`, the inhibition at 30 µM in the experiment on A498 stood at 51%; in the experiment with OS-RC-2, 31%.

In the case of `CCOC(=O)c1cc2c(=O)n3cccc(C)c3nc2n(C(C)C)c1=N`, the inhibition at 30 µM in the experiment with A498 is 27%; with OS-RC-2 it was 23%.

For the compound `Cc1cccn2c(=O)c3cc(C(=O)NCCCN4CCOCC4)c(=N)n(C4CCCCC4)c3nc12`, the inhibition at 30 µM with A498 is 37%; in the experiment on OS-RC-2, 22%.

As to `Cc1cccn2c(=O)c3cc(C(=O)NCCc4ccc(F)cc4)c(=N)n(CCc4cccs4)c3nc12`, the inhibition at 30 µM in the experiment with A498 is 12%; with OS-RC-2, 21%.

Regarding `O=C(O)c1cc2cccnc2n(CCc2ccccc2)c1=O`, the inhibition at 30 µM is 33% in the experiment with A498 and 24% with OS-RC-2.

In the case of `CCCn1c(=N)c(C(=O)OCC)cc2c(=O)n3cccc(C)c3nc21`, the values for the inhibition at 30 µM with A498 and with OS-RC-2 were 38% and 35%, respectively.

`CCN(CC)CCNC(=O)c1cc2cnccc2n(CCc2ccccc2)c1=O`: the values for the inhibition at 30 µM with A498 and with OS-RC-2 were 38% and 11%, respectively.

Take `CCOC(=O)c1cc2c(=O)n3cccc(C)c3nc2n(Cc2ccccc2)c1=N`: the values for the inhibition at 30 µM in the experiment on A498 and in the experiment on OS-RC-2 were 24% and 26%, respectively.

As for `Cc1cccn2c(=O)c3cc(C(=O)NCCCN4CCOCC4)c(=N)n(Cc4ccncc4)c3nc12`, the inhibition at 30 µM in the experiment on A498 was 48%; with OS-RC-2, 35%.

For `CCOC(=O)c1cc2c(=O)n3cccc(C)c3nc2n(Cc2ccco2)c1=N`, the inhibition at 30 µM was 59% in the experiment on A498 and 56% in the experiment with OS-RC-2.

`Cc1cccn2c(=O)c3cc(C(=O)O)c(=N)n(-c4ccc(F)cc4)c3nc12`: the inhibition at 30 µM in the experiment on A498 was 18%; in the experiment on OS-RC-2, 33%.

Turning to `Cc1cccn2c(=O)c3cc(C(=O)NCCCN4CCOCC4)c(=N)n(Cc4ccccc4)c3nc12`, the results for the inhibition at 30 µM with A498 and in the experiment on OS-RC-2 were 58% and 46%, respectively.

As to `Cc1cccn2c(=O)c3cc(C(=O)NCc4ccccc4)c(=N)n(CCc4cccs4)c3nc12`, the inhibition at 30 µM in the experiment on A498 was 60%; in the experiment with OS-RC-2 it was 50%.

On to `Cc1cccn2c(=O)c3cc(C(=O)NCCCN4CCOCC4)c(=N)n(CCCN4CCOCC4)c3nc12`, for which the inhibition at 30 µM was 27% in the experiment with A498 and 35% with OS-RC-2.

As for `CCCn1c(=N)c(C(=O)O)cc2c(=O)n3cccc(C)c3nc21`, the inhibition at 30 µM in the experiment on A498 amounted to 21%; in the experiment on OS-RC-2, 29%.

In the case of `Cc1cccn2c(=O)c3cc(C(=O)NCCO)c(=N)n(CCc4cccs4)c3nc12`, the inhibition at 30 µM in the experiment with A498 was determined as 83%; with OS-RC-2, 81%.

In the case of `CCN(CC)CCNC(=O)c1cc2cccnc2n(CCc2ccccc2)c1=O`, the inhibition at 30 µM with A498 was 13%; in the experiment on OS-RC-2, 30%.

Turning to `CCOC(=O)c1cc2c(=O)n3cccc(C)c3nc2n(-c2ccccc2)c1=N`, the inhibition at 30 µM with A498 came out at 51%; in the experiment with OS-RC-2 it was 10%.

As to `Cc1cccn2c(=O)c3cc(C(=O)NCC4CCCO4)c(=N)n(CCc4cccs4)c3nc12` (centres undefined), the inhibition at 30 µM in the experiment on A498 was 86%; in the experiment on OS-RC-2, 83%.

Take `C#CCn1c(=N)c(C(=O)NCCCN2CCOCC2)cc2c(=O)n3cccc(C)c3nc21`: the inhibition at 30 µM in the experiment on A498 and in the experiment on OS-RC-2 was 37% throughout.

On to `O=C(O)c1cc2cnccc2n(CCc2ccccc2)c1=O`, for which the values for the inhibition at 30 µM with A498 and with OS-RC-2 were 21% and 15%, respectively.

Consider `CCOC(=O)c1cc2cnccc2n(CCc2ccccc2)c1=O`, for which the inhibition at 30 µM with A498 came out at 14%; in the experiment with OS-RC-2, 15%.

Consider `O=C(NCCc1ccc(F)cc1)c1cc2cnccc2n(CCc2ccccc2)c1=O`, for which the values for the inhibition at 30 µM with A498 and with OS-RC-2 were 25% and 16%, respectively.

As to `Cc1ccn2c(=O)c3cc(C(=O)NCCCN4CCOCC4)c(=N)n(CCc4cccs4)c3nc2c1`, the inhibition at 30 µM was 75% in the experiment with A498 and 77% in the experiment with OS-RC-2.

As to `Cc1cccn2c(=O)c3cc(C(=O)NCCCN4CCOCC4)c(=N)n(C)c3nc12`, the inhibition at 30 µM is 59% with A498 and 62% with OS-RC-2.

Turning to `Cc1cccn2c(=O)c3cc(C(=O)O)c(=N)n(-c4ccccc4)c3nc12`, the values for the inhibition at 30 µM in the experiment on A498 and with OS-RC-2 were 24% and 16%, respectively.

With `Cc1cccn2c(=O)c3cc(C(=O)O)c(=N)n(CCc4ccc(Cl)cc4)c3nc12`, the inhibition at 30 µM came to 57% in the experiment on A498 and 30% in the experiment with OS-RC-2.

Take `Cc1cccn2c(=O)c3cc(C(=O)O)c(=N)n(C(C)C)c3nc12`: the inhibition at 30 µM in the experiment on A498 amounted to 18%; in the experiment on OS-RC-2 it was 22%.

As to `CCOC(=O)c1cc2cccnc2n(CCc2ccccc2)c1=O`, the inhibition at 30 µM in the experiment with A498 turned out to be 15%; in the experiment on OS-RC-2, 19%.

Consider `Cc1cccn2c(=O)c3cc(C(=O)O)c(=N)n(Cc4ccccc4)c3nc12`, for which the inhibition at 30 µM in the experiment on A498 worked out at 20%; with OS-RC-2 it was 32%.

For `Cc1cccn2c(=O)c3cc(C(=O)O)c(=N)n(CCc4cccs4)c3nc12`, the inhibition at 30 µM in the experiment on A498 is 25%; in the experiment on OS-RC-2, 37%.

`Cc1cccn2c(=O)c3cc(C(=O)NCCCN4CCOCC4)c(=N)n(CCN4CCOCC4)c3nc12`: the inhibition at 30 µM in the experiment on A498 stood at 35%; in the experiment with OS-RC-2 it was 40%.

On to `Cc1cccn2c(=O)c3cc(C(=O)NCCCN4CCOCC4)c(=N)n(CCc4c[nH]c5ccccc45)c3nc12`, for which the inhibition at 30 µM in the experiment with A498 turned out to be 55%; with OS-RC-2, 51%.

Take `Cc1cccn2c(=O)c3cc(C(=O)NCCCN4CCOCC4)c(=N)n(-c4ccc(Cl)cc4)c3nc12`: the inhibition at 30 µM in the experiment on A498 came to 17%; in the experiment on OS-RC-2, 38%.

Regarding `O=C(NCCc1ccc(F)cc1)c1cc2cccnc2n(CCc2ccccc2)c1=O`, the inhibition at 30 µM is 8% in the experiment on A498 and 14% in the experiment with OS-RC-2.

Regarding `N=c1c(C(=O)NCCCN2CCOCC2)cc2c(=O)n3ccccc3nc2n1CCc1cccs1`, the values for the inhibition at 30 µM in the experiment with A498 and in the experiment with OS-RC-2 were 62% and 56%, respectively.

As for `Cc1cccn2c(=O)c3cc(C(=O)O)c(=N)n(Cc4ccco4)c3nc12`, the figures for the inhibition at 30 µM in the experiment with A498 and in the experiment with OS-RC-2 were 24% and 16%, respectively.

Turning to `Cc1cccn2c(=O)c3cc(C(=O)NCCCN4CCOCC4)c(=N)n(C(C)C)c3nc12`, the figures for the inhibition at 30 µM in the experiment with A498 and in the experiment on OS-RC-2 were 11% and 15%, respectively.

Turning to `Cc1cccn2c(=O)c3cc(C(=O)NCCCN4CCOCC4)c(=N)n(-c4ccccc4)c3nc12`, the inhibition at 30 µM in the experiment with A498 is 12%; in the experiment on OS-RC-2 it was 23%.

As to `Cc1cccn2c(=O)c3cc(C(=O)NCCCN4CCOCC4)c(=N)n(CCOc4ccccc4)c3nc12`, the inhibition at 30 µM in the experiment with A498 is 50%; in the experiment with OS-RC-2, 36%.
